What is called IC50 is the point on the concentration scale where inhibition reaches its midpoint.

Calls of active or inactive are those of the source. The rule behind the calls is not given here.

We go through seven compounds from ChEMBL document CHEMBL3784970, “Synthesis and molecular docking of N'-arylidene-5-(4-chlorophenyl)-1-(3,4-dichlorophenyl)-4-methyl-1H-pyrazole-3-carbohydrazides as novel hypoglycemic and antioxidant dual agents” (Bioorg Med Chem, 2016).

Data set [1] concerns Rattus norvegicus. Put plainly: Antidiabetic activity in streptozotocin/nicotinamide-induced Wistar rat model of diabetes assessed as plasma glucose reduction at 50 mg/kg, ig measured at 1 to 7 hrs post dose by glucometric analysis. In kind it is functional, organism-based.
The nature of data set [2]: Antioxidant activity assessed as DPPH radical scavenging activity incubated for 20 mins. In kind it is physicochemical. An outline of the steps: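 DPPH (100 μM in ethanol) was mixed with sample at different concentrations and incubated 20 min at room temperature in the dark, then A517 was read. % scavenging was calculated against a water control. IC was reported as mean ± SEM, n = 3.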
(In general: The DPPH test is a chemical assay of radical scavenging.)

Data set [3] in a line: Antioxidant activity assessed as DPPH radical scavenging activity at 1 uM incubated for 20 mins. In kind it is physicochemical.
Data set [4] in a line: Antioxidant activity assessed as DPPH radical scavenging activity at 10 uM incubated for 20 mins. In kind it is physicochemical.
Data set [5] can be described thus: Antioxidant activity assessed as DPPH radical scavenging activity at 100 uM incubated for 20 mins. In kind it is physicochemical.
Data set [6] concerns Rattus norvegicus. Put plainly: Antidiabetic activity in streptozotocin/nicotinamide-induced Wistar rat model of diabetes assessed as plasma glucose variation at 50 mg/kg, ig measured at 1 hr post dose by glucometric analysis (reference value: 17 +/- 8%). In kind it is functional.
In data set [7] the test system is Rattus norvegicus. In words: Antidiabetic activity in streptozotocin/nicotinamide-induced Wistar rat model of diabetes assessed as plasma glucose variation at 50 mg/kg, ig measured at 3 hrs post dose by glucometric analysis (reference value: -13 +/- 10%). In kind it is functional.
The subject of data set [8] is Rattus norvegicus. In words: Antidiabetic activity in streptozotocin/nicotinamide-induced Wistar rat model of diabetes assessed as plasma glucose variation at 50 mg/kg, ig measured at 5 hrs post dose by glucometric analysis (reference value: -2 +/- 6%). In kind it is functional.
The subject of data set [9] is Rattus norvegicus. In words: Antidiabetic activity in streptozotocin/nicotinamide-induced Wistar rat model of diabetes assessed as plasma glucose variation at 50 mg/kg, ig measured at 7 hrs post dose by glucometric analysis (reference value: -5 +/- 8%). In kind it is functional.

Regarding `COc1cc(/C=N/NC(=O)c2nn(-c3ccc(Cl)c(Cl)c3)c(-c3ccc(Cl)cc3)c2C)ccc1O`, in the data set on Rattus norvegicus [1], the result was Active.

`Cc1c(C)c2c(c(C)c1O)CC[C@@](C)(CCC[C@H](C)CCC[C@H](C)CCCC(C)C)O2` [ALPHA-TOCOPHEROL]: in [2], the half-maximal inhibitory concentration (IC50) was found to be 10.9 µM.

In the case of `COc1cc(/C=C/C(=O)O)ccc1O` [FERULATE], the Activity came to 3.06% in [3], 14.52% in data set [4] and 78.73% in data set [5]. Also, the half-inhibitory concentration (IC50) in [2] was found to be 47.7 µM.

With `COc1ccc(Cl)cc1C(=O)NCCc1ccc(S(=O)(=O)NC(=O)NC2CCCCC2)cc1` [GLYBURIDE], the Activity in the data set with Rattus norvegicus [6] is reported as -4%; with Rattus norvegicus [7], -31%; with Rattus norvegicus [8], -31%; in the data set with Rattus norvegicus [9] it was -31%.

Turning to `O=c1c(O)c(-c2ccc(O)c(O)c2)oc2cc(O)cc(O)c12` [QUERCETIN], the 50% inhibitory concentration (IC50) in [2] is 31.7 µM.

On to `Cc1c(C(=O)NN2CCCCC2)nn(-c2ccc(Cl)cc2Cl)c1-c1ccc(Cl)cc1` [RIMONABANT], for which the Activity was -30% in the data set with Rattus norvegicus [6], -21% in the data set with Rattus norvegicus [7], -30% in the data set on Rattus norvegicus [8] and -39% with Rattus norvegicus [9].

On to `COc1cc(/C=C/C(=O)O)cc(OC)c1O` [SINAPINATE], for which the Activity in data set [3] stood at 2.65%; in data set [4], 23.29%; in data set [5], 90.61%. The IC50 in data set [2] came to 35.8 µM.
